Measured values from different studies.
Each line is one published result; the experiments were not run side by side.
CA2: Carbonic anhydrase 2 (CA2, Homo sapiens, UniProt P00918)
OPRD1: Delta-type opioid receptor (OPRD1, Homo sapiens, UniProt P41143)

| Structure (SMILES) | target | assay | conditions | quantity | result |
| --- | --- | --- | --- | --- | --- |
| COc1ccc(S(=O)(=O)Oc2cc(OC)ccc2C=NNC(=O)c2ccc(F)cc2)cc1 | CA2 | enzyme activity, inhibitor, absorbance |  | IC50 | 141 nM |
| COc1ccc2[nH]c(C)c(CC[N+](C)(C)C)c2c1 | 5-hydroxytryptamine receptor 3A (HTR3A, Homo sapiens, UniProt P46098) | ligand displacement, radioligand |  | Ki | ~2600 nM |
| O=C1CCc2ccccc2O1 | Carbonic anhydrase (Vibrio cholerae serotype O1, UniProt Q9KMP6) | enzyme activity, inhibitor, stopped-flow |  | Ki | 8900 nM |
| COc1ccc(S(=O)(=O)Oc2ccc(C=NNC(=O)c3ccc(F)cc3)cc2OC)cc1 | CA2 | enzyme activity, inhibitor, absorbance |  | IC50 | 23.2 nM |
| CS(=O)(=O)c1ccc(C(=O)N[C@H]2CC[C@@]3(O)[C@H]4Cc5ccc(O)c6c5[C@@]3(CCN4CC3CC3)[C@H]2O6)s1 | OPRD1 | ligand displacement, radioligand | cell membranes | Ki | 27 nM |
| CNC(=O)c1ccc(-c2cnn3ccc(C(=O)N(C)c4ccc(Cl)c(C(=O)OC)c4)cc23)cc1 | Tyrosine-protein kinase ABL1 (ABL1, Homo sapiens, UniProt P00519) | enzyme activity, inhibitor |  | IC50 | > 30000 nM |
| O=C(N[C@H]1CC[C@@]2(O)[C@H]3Cc4ccc(O)c5c4[C@@]2(CCN3CC2CC2)[C@H]1O5)c1ccc(F)s1 | OPRD1 | ligand displacement, radioligand | cell membranes | Ki | 31.4 nM |
| COC(=O)c1cc(N(C)C(=O)c2ccn3ncc(-c4ccc(C(=O)O)cc4)c3c2)ccc1Cl | Receptor tyrosine-protein kinase erbB-2 (ERBB2, Homo sapiens, UniProt P04626) | enzyme activity, inhibitor |  | IC50 | > 30000 nM |
